Measurements as given in paper PMC4955683 (Nature chemical biology, 2016).

Legend:
[1] = system: SIRT6 (self ADP-ribosylation); experiment: In vitro mono-ADP-ribosylation assay; type: biochemical, human; conditions: 2.5 µM SIRT6, 50 µM 6-alkyne-NAD, 30°C, 30 min
In short: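 Reactions contained SIRT6 WT or mutants in 25 mM Tris-HCl pH 8.0, 50 mM NaCl, 1 mM DTT, with NAD+ replacing 6-alkyne-NAD as negative control. Click chemistry with BODIPY-N3, TBTA, CuSO4 and TCEP ran 30 min at room temperature. Samples were boiled in SDS buffer, separated on 12% SDS-PAGE and destained 2 h, and ADP-ribosylation was read as in-gel BODIPY fluorescence.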

[2] = HPLC analysis of SIRT6 binding to NAD+; conditions: 10 µM SIRT6 incubated with 10 µM NAD+, 10 kDa cutoff membrane
In short: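 SIRT6 (10 µM; WT, G60A or H133Y) was incubated with 10 µM NAD+ in 25 mM Tris-HCl pH 8.0, 50 mM NaCl for 30 min at room temperature. The mix was diluted to 500 µL and spun through a 10 kDa membrane (15,000 g, 20 min). The filtrate (unbound NAD+) was lyophilized, redissolved in water and quantified by HPLC.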

RPL17 and RPS7 = RPL17 and RPS7 in exosomes from MEFs; type: cell-based, mouse; conditions: exosomes from Sirt6 KO MEFs expressing SIRT6
In short: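 MEFs at 90% confluence were washed with PBS and serum-free DMEM, then conditioned in serum-free medium for 12 h. Medium was cleared at 500 g (5 min) and 3,000 g (20 min), then passed through a 0.2 µm filter. Filtrate was ultracentrifuged at 100,000 g for 2 h, and pellets were washed, re-pelleted and lysed in NP-40 buffer. Blots used RPL17/RPS7 antibodies (1:1000, 4 °C 12 h) with ECL detection.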

TNFα = experiment: ELISA analysis of TNFα secretion in MEFs; type: cell-based, Human; conditions: SIRT6 stably expressed in Sirt6 KO MEFs
[3] = NAD+ binding by intrinsic tryptophan fluorescence; conditions: read-out: Kd for NAD^+ in the presence of H3K9 acetyl peptide, 1 mM H3K9 acetyl peptide
In short: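 SIRT6 (3 µM) in 25 mM Tris-HCl pH 7.4, 150 mM NaCl, 10% glycerol was premixed with 1 mM tryptophan-free Ac-H3K9 and titrated with NAD+. Excitation was 295 nm with emission scanned 320–390 nm, using peak maxima. Fraction bound was (F−F0)/(Fsat−F0), and Kd came from a one-site quadratic binding fit with [E] = 3 µM.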

H3K9 myristoyl peptide [4] = experiment: Defatty-acylation assay, SIRT6 purified from HEK 293T cells; type: biochemical; conditions: 0.2 µM SIRT6 from HEK293T cells, 5 µM Myr-H3K9, 1 mM NAD+, 37°C, 60 min
In short: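 SIRT6 WT or mutants were affinity-purified from HEK 293T lysates on anti-Flag gel, eluted with 3X FLAG peptide and buffer-exchanged on a 10 kDa membrane. Reaction buffer was 25 mM Tris-HCl pH 8.0, 50 mM NaCl, 1 mM DTT. Reactions were quenched with cold acetonitrile and centrifuged, and supernatants were analysed by C18 reverse-phase HPLC (water/acetonitrile, 0.1% TFA) for H3K9 peptide formation.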

[5] = Thermal shift assay and tryptophan fluorescence emission spectra; type: physicochemical
H3K9 acetyl peptide = experiment: Deacetylation assay, SIRT6 WT and mutants purified from E. coli; type: biochemical; conditions: 2 µM SIRT6, 25 µM H3K9 acetyl peptide, 1 mM NAD+, 300 µM palmitic acid, 37°C, 2 hours
In short: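 Full-length human SIRT6 (WT or mutant) was expressed from pET28a in E. coli BL21(DE3). Reactions (40 µL) contained 25 mM Tris-HCl pH 8.0, 50 mM NaCl and 1 mM DTT plus the listed components. They were quenched with an equal volume of cold acetonitrile and centrifuged. Supernatants were run on C18 HPLC using a water/acetonitrile 0.1% TFA gradient to quantify deacetylated H3K9 peptide.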

[6] = system: acetyl-H3K9 and acetyl-H3K56; type: cell-based, Human; conditions: flag-tagged SIRT6 overexpressed in SIRT6 KO 293T cells
In short: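 Sirt6 KO HEK 293T cells in DMEM/10% heat-inactivated FBS were transiently transfected with SIRT6 WT, mutants or empty pCMV4a. Blots were probed with Ac-H3K9, Ac-H3K56 and histone H3 antibodies (1:5000; acetyl antibodies 4 °C 12 h), then secondary antibody (1:3000, 1 h RT). Detection was by ECL chemiluminescence; band intensities were quantified as mean ± s.d. of three replicates.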

H3K9 myristoyl peptide [7] = experiment: Demyristoylation steady-state kinetics; type: biochemical
[8] = system: IAP2, GLS, RPL3 and MnSOD; experiment: mRNA levels of SIRT6-regulated genes in Sirt6 KO MEFs; type: cell-based, mouse; conditions: SIRT6 overexpressed in Sirt6 KO MEFs
[9] = system: H3K9 palmitoyl, TNFα myristoyl and H3K9 octanoyl peptides; experiment: Defatty-acylation assay on other fatty-acyl peptides; type: biochemical
Sirt6 KO MEFs [10] = experiment: Secreted and intracellular protein levels in MEFs; type: cell-based, mouse; conditions: SIRT6 overexpressed in Sirt6 KO cells
In short: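 MEFs at 90% confluence were washed with PBS and serum-free DMEM, then kept in serum-free DMEM for 12 h. Medium was cleared at 500 g (5 min) and 3,000 g (10 min) and concentrated on 10 kDa filters. Western blots were probed for VCP, RPL17, RPS7, COL5A1, COL6A1 and CXCL1 (1:1000, 4 °C 12 h), followed by secondary antibody (1:3000, 1 h RT) and ECL detection.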

Sirt6 KO MEFs [11] = experiment: Cell viability after glucose starvation; type: cell-based, mouse; conditions: SIRT6 expressed in Sirt6 KO MEFs, glucose free medium 72 h
In short: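 Stable SIRT6-expressing Sirt6 KO MEFs were selected with […] puromycin 48 h post-infection, with empty pCDH vector as control, and grown in DMEM/10% heat-inactivated FBS. Cells were seeded at 3,000/well and switched after 48 h to glucose-free DMEM/10% FBS for 72 h. They were then fixed in cold methanol, stained with 0.2% crystal violet, solubilized in 0.5% SDS/50% ethanol, and read at 550 nm.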

| Substance | ADP-ribosyltransferase (ART) activity [1] | NAD^+ bound to SIRT6 [2] [%] | RPL17 and RPS7 in exosomes (RPL17 and RPS7) | TNFα secretion (TNFα) | Kd [3] [µM] | defatty-acylase activity, substrate conversion (H3K9 myristoyl peptide [4]) [%] | stability and fluorescence with H3K9 myristoyl peptide ([5]; 0.1 mM H3K9 myristoyl peptide) | stability and fluorescence with H3K9 acetyl peptide ([5]; 1 mM H3K9 acetyl peptide) | thermal stability ([5]; without peptide, versus SIRT6 WT, 37 to 62 °C for 3 min) | H3K9 acetyl peptide hydrolyzed/converted to H3K9 peptide (H3K9 acetyl peptide) | H3K9 and H3K56 acetylation levels in cells [6] | decrease of kcat of demyristoylation versus SIRT6 WT (H3K9 myristoyl peptide [7]) [fold] | increase of Km of demyristoylation versus SIRT6 WT (H3K9 myristoyl peptide [7]) [fold] | transcriptional suppression of IAP2, GLS, RPL3 and MnSOD [8] | defatty-acylase activity on other fatty-acyl peptides [9] | secreted levels of Group 1 proteins (RPL17, RPS7, VCP) (Sirt6 KO MEFs [10]) | secreted levels of Group 2 proteins (COL6A1, COL5A1, CXCL1) (Sirt6 KO MEFs [10]) | glucose starvation-caused cell death (Sirt6 KO MEFs [11]) |
| --- | --- | --- | --- | --- | --- | --- | --- | --- | --- | --- | --- | --- | --- | --- | --- | --- | --- | --- |
| SIRT6 R65A | weak self ADP-ribosylation activities |  |  |  |  |  |  |  |  |  |  |  |  |  |  |  |  |  |
| SIRT6 H133Y |  | 59 ± 3 | can be detected | no effect on TNFα secretion |  |  |  |  |  |  |  |  |  |  |  |  |  |  |
| SIRT6 G60A | no observable ART activity | 2.0 ± 0.7 | not in exosomes | promoted TNFα secretion | 634 ± 91 | 25.6 | became similar to those of SIRT6 WT | not affected | decreased thermal stability | approximately 1.8% | no detectable deacetylase activity in cells | 1.9 | 1.8 | could not | robust defatty-acylase activities | decreased the secreted levels to that in Sirt6 WT cells | restored the secreted levels to that in Sirt6 WT cells | neither SIRT6 G60A nor H133Y did |
